Reference: ChEMBL document CHEMBL3877308, “Design, synthesis and in vitro biological evaluation of oligopeptides targeting E. coli type I signal peptidase (LepB)” (Bioorg Med Chem, 2017)
≈ marks a conversion by molar mass, not a printed value.

Columns and labels:
[1] = molecular target: Signal peptidase I (Escherichia coli K-12) (UniProt P00803); test: Inhibition of full length Escherichia coli His6-tagged LepB expressed in Escherichia coli C43(DE3) assessed as residual activity at 0.039 uM using dabcyl-VEVGGTATAGAFSRPGLE-(EDANS) as substrate preincubated for 10 mins followed by substrate addition measured for 2 hrs by FRET assay relative to control
In short: (§1)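 Enzyme came from the membrane fraction, extracted with 1% reduced Triton X-100 and purified by metal-chelation chromatography in 0.5% detergent. FRET pair was dabcyl acceptor and EDANS donor. EcLepB (final about 50 nM) was pre-incubated with compound 10 min at 22 °C. Reaction was then run with 8 µM substrate, following the linear fluorescence increase at 22 °C for 2 h.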

[2] = Hemolytic activity against human RBC at 100 uM after 45 mins by spectrophotometric method relative to control; format: ADME, cell-based, Erythrocyte; conditions: red blood cells (RBC), read-out: Activity
In short: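 Hemolysis was tested using red blood cells from heparinized human blood.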

[3] = molecular target: Signal peptidase I (Escherichia coli K-12) (UniProt P00803); test: Inhibition of full length Escherichia coli His6-tagged LepB expressed in Escherichia coli C43(DE3) assessed as residual activity at 1.25 uM using dabcyl-VEVGGTATAGAFSRPGLE-(EDANS) as substrate preincubated for 10 mins followed by substrate addition measured for 2 hrs by FRET assay relative to control; in short: as §1
[4] = molecular target: Signal peptidase I (Escherichia coli K-12) (UniProt P00803); test: Inhibition of full length Escherichia coli His6-tagged LepB expressed in Escherichia coli C43(DE3) assessed as residual activity at 0.02 uM using dabcyl-VEVGGTATAGAFSRPGLE-(EDANS) as substrate preincubated for 10 mins followed by substrate addition measured for 2 hrs by FRET assay relative to control; in short: as §1
[5] = molecular target: Signal peptidase I (Escherichia coli K-12) (UniProt P00803); test: Inhibition of full length Escherichia coli His6-tagged LepB expressed in Escherichia coli C43(DE3) at 100 uM using dabcyl-VEVGGTATAGAFSRPGLE-(EDANS) as substrate preincubated for 10 mins followed by substrate addition measured for 2 hrs by FRET assay relative to control; in short: as §1
[6] = tested on: Escherichia coli; test: Antibacterial activity against Escherichia coli CH3130 harboring tolC deletion mutant after 16 to 20 hrs by broth microdilution assay; format: functional
In short: (§2)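 Broth microdilution MIC in cation-adjusted Mueller-Hinton II medium, following EUCAST and CLSI guidelines; tested on a panel of Gram-negative strains plus S. aureus ATCC 29213 (wild-type).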

[7] = tested on: Pseudomonas aeruginosa; test: Antibacterial activity against wild type Pseudomonas aeruginosa PAO1 after 16 to 20 hrs by broth microdilution assay; format: functional
In short: (§3)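 MIC by broth microdilution in cation-adjusted Mueller-Hinton II medium, following EUCAST and CLSI guidelines; panel of Gram-negative strains plus S. aureus ATCC 29213.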

[8] = molecular target: Signal peptidase I (Escherichia coli K-12, UniProt P00803); test: Inhibition of full length Escherichia coli His6-tagged LepB expressed in Escherichia coli C43(DE3) using dabcyl-VEVGGTATAGAFSRPGLE-(EDANS) as substrate preincubated for 10 mins followed by substrate addition measured for 2 hrs by FRET assay
In short: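 Enzyme extracted from the membrane fraction with 1% reduced Triton X-100 and purified by metal-chelation chromatography in 0.5% detergent. Enzyme (final ~50 nM) was pre-incubated with compound for 10 min at 22 °C. The linear rise in EDANS donor fluorescence (dabcyl acceptor) was then followed at 22 °C for 2 h. IC50 came from non-linear regression of sigmoidal rate-versus-concentration curves.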

[9] = tested on: Escherichia coli; test: Antibacterial activity against wild type Escherichia coli ATCC 25922 after 16 to 20 hrs by broth microdilution assay; format: functional; in short: as §3
[10] = tested on: Acinetobacter baumannii; test: Antibacterial activity against wild type Acinetobacter baumannii ATCC 19606 after 16 to 20 hrs by broth microdilution assay; format: functional; in short: as §3
[11] = molecular target: Signal peptidase I (Escherichia coli K-12) (UniProt P00803); test: Inhibition of full length Escherichia coli His6-tagged LepB expressed in Escherichia coli C43(DE3) assessed as residual activity at 0.156 uM using dabcyl-VEVGGTATAGAFSRPGLE-(EDANS) as substrate preincubated for 10 mins followed by substrate addition measured for 2 hrs by FRET assay relative to control; in short: as §1
[12] = tested on: Escherichia coli; test: Antibacterial activity against Escherichia coli D22 harboring lpxC mutant after 16 to 20 hrs by broth microdilution assay; format: functional; in short: as §2
[13] = molecular target: Signal peptidase I (Escherichia coli K-12) (UniProt P00803); test: Inhibition of full length Escherichia coli His6-tagged LepB expressed in Escherichia coli C43(DE3) assessed as residual activity at 0.078 uM using dabcyl-VEVGGTATAGAFSRPGLE-(EDANS) as substrate preincubated for 10 mins followed by substrate addition measured for 2 hrs by FRET assay relative to control; in short: as §1
[14] = molecular target: Signal peptidase I (Escherichia coli K-12) (UniProt P00803); test: Inhibition of full length Escherichia coli His6-tagged LepB expressed in Escherichia coli C43(DE3) assessed as residual activity at 10 uM using dabcyl-VEVGGTATAGAFSRPGLE-(EDANS) as substrate preincubated for 10 mins followed by substrate addition measured for 2 hrs by FRET assay relative to control; in short: as §1
[15] = tested on: Staphylococcus aureus; test: Antibacterial activity against wild type Staphylococcus aureus ATCC 29213 after 16 to 20 hrs by broth microdilution assay; format: functional; in short: as §3
[16] = Cytotoxicity against human HepG2 cells assessed as reduction in cell viability after 72 hrs by fluorescein diacetate dye based fluorometric microculture assay; format: toxicity
In short: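 FMCA on HepG2 cells read at 72 h. Survival index (%) is fluorescence in test wells as percent of control cultures, with blank values subtracted. IC50 was obtained by non-linear regression of log concentration-effect curves.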

[17] = tested on: Pseudomonas aeruginosa; test: Antibacterial activity against wild type Pseudomonas aeruginosa PAO750 harboring efflux defective mutant after 16 to 20 hrs by broth microdilution assay; format: functional; in short: as §2
[18] = molecular target: Signal peptidase I (Escherichia coli K-12) (UniProt P00803); test: Inhibition of full length Escherichia coli His6-tagged LepB expressed in Escherichia coli C43(DE3) assessed as residual activity at 5 uM using dabcyl-VEVGGTATAGAFSRPGLE-(EDANS) as substrate preincubated for 10 mins followed by substrate addition measured for 2 hrs by FRET assay relative to control; in short: as §1
[19] = molecular target: Signal peptidase I (Escherichia coli K-12) (UniProt P00803); test: Inhibition of full length Escherichia coli His6-tagged LepB expressed in Escherichia coli C43(DE3) assessed as residual activity at 0.313 uM using dabcyl-VEVGGTATAGAFSRPGLE-(EDANS) as substrate preincubated for 10 mins followed by substrate addition measured for 2 hrs by FRET assay relative to control; in short: as §1
[20] = molecular target: Signal peptidase I (Escherichia coli K-12) (UniProt P00803); test: Inhibition of full length Escherichia coli His6-tagged LepB expressed in Escherichia coli C43(DE3) assessed as residual activity at 0.01 uM using dabcyl-VEVGGTATAGAFSRPGLE-(EDANS) as substrate preincubated for 10 mins followed by substrate addition measured for 2 hrs by FRET assay relative to control; in short: as §1
[21] = molecular target: Signal peptidase I (Escherichia coli K-12) (UniProt P00803); test: Inhibition of full length Escherichia coli His6-tagged LepB expressed in Escherichia coli C43(DE3) assessed as residual activity at 0.625 uM using dabcyl-VEVGGTATAGAFSRPGLE-(EDANS) as substrate preincubated for 10 mins followed by substrate addition measured for 2 hrs by FRET assay relative to control; in short: as §1
[22] = tested on: Klebsiella pneumoniae; test: Antibacterial activity against wild type Klebsiella pneumoniae […] after 16 to 20 hrs by broth microdilution assay; format: functional; in short: as §3
[23] = molecular target: Signal peptidase I (Escherichia coli K-12) (UniProt P00803); test: Inhibition of full length Escherichia coli His6-tagged LepB expressed in Escherichia coli C43(DE3) assessed as residual activity at 2.5 uM using dabcyl-VEVGGTATAGAFSRPGLE-(EDANS) as substrate preincubated for 10 mins followed by substrate addition measured for 2 hrs by FRET assay relative to control; in short: as §1
[24] = molecular target: Signal peptidase I (Escherichia coli K-12) (UniProt P00803); test: Inhibition of full length Escherichia coli His6-tagged LepB expressed in Escherichia coli C43(DE3) assessed as residual activity at 0.002 uM using dabcyl-VEVGGTATAGAFSRPGLE-(EDANS) as substrate preincubated for 10 mins followed by substrate addition measured for 2 hrs by FRET assay relative to control; in short: as §1

Sequence of Signal peptidase I (Escherichia coli K-12) (P00803 whole entry): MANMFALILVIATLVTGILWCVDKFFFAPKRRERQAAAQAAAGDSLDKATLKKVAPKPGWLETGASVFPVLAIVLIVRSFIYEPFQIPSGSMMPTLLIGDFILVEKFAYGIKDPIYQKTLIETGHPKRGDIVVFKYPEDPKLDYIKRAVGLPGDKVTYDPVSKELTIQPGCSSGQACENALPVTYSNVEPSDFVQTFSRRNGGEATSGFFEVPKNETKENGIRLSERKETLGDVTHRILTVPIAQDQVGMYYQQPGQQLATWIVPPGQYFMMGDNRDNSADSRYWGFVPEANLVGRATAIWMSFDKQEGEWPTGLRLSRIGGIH
Sequence of Signal peptidase I (P00803 whole entry): as above

## CCCCCCc1ccc(-c2ccc(C(=O)N3CCC[C@H]3C(=O)N[C@H](C(=O)N[C@@H](C)C(=O)N[C@@H](CC(N)=O)C(=O)N[C@@H](C)B(O)O)[C@H](C)O)cc2)cc1
[1]
  Activity: 97%
[2]
  hemolysis at 0.75 h, 100 µM: 1.1%
[3]
  Activity: 16.8%
[4]
  Activity: 97.9%
[5]
  inhibition: > 50%
[6]
  MIC: > 64 µg/mL
[7]
  MIC: > 64 µg/mL
[8]
  IC50: 230 nM
[9]
  MIC: > 64 µg/mL
[10]
  MIC: > 64 µg/mL
[11]
  Activity: 62.6%
[12]
  MIC: > 64 µg/mL
[13]
  Activity: 95.5%
[14]
  Activity: 7.23%
[15]
  MIC: 4 µg/mL (≈ 5.43 µM)
[16]
  IC50 at 72 h: > 64 µM
[17]
  MIC: > 64 µg/mL
[18]
  Activity: 4.71%
[19]
  Activity: 38.4%
[20]
  Activity: 97.1%
[21]
  Activity: 33.5%
[22]
  MIC: > 64 µg/mL
[23]
  Activity: 7.49%

## CC(=O)N1CCC[C@H]1C(=O)N[C@H](C(=O)N[C@@H](C)C(=O)N[C@@H](CC(N)=O)C(=O)N[C@@H](C)B1O[C@@H]2C[C@@H]3C[C@@H](C3(C)C)[C@]2(C)O1)C(C)O (single isomer, unassigned)
[5]
  inhibition: 26%

## CC(=O)N[C@@H](C)C(=O)C(=O)NCc1cccc2ccccc12
[5]
  inhibition: 31%

## CC(=O)N1CCC[C@H]1C(=O)N[C@H](C(=O)N[C@@H](C)C(=O)N[C@@H](CC(N)=O)C(=O)N[C@@H](C)C(=O)C(=O)NCc1cccc2ccccc12)[C@H](C)O
[5]
  inhibition: 32.3%

## CCCCc1ccc(-c2ccc(C(=O)N[C@@H](CCN)C(=O)N[C@H](C(=O)N[C@@H](C)C(=O)N[C@@H](CCCCN)C(=O)N[C@@H](C)B3O[C@@H]4C[C@@H]5C[C@@H](C5(C)C)[C@]4(C)O3)[C@H](C)O)cc2)cc1
[1]
  Activity: 80.2%
[2]
  hemolysis at 0.75 h, 100 µM: 12.8%
[3]
  Activity: 0.522%
[6]
  MIC: 4 µg/mL (≈ 4.65 µM)
[7]
  MIC: 32 µg/mL (≈ 37.2 µM)
[8]
  IC50: 110 nM
[9]
  MIC: 8 µg/mL (≈ 9.3 µM)
[10]
  MIC: 32 µg/mL (≈ 37.2 µM)
[11]
  Activity: 25.3%
[12]
  MIC: 1 µg/mL (≈ 1.16 µM)
[13]
  Activity: 72.7%
[14]
  Activity: -0.117%
[15]
  MIC: < 0.125 µg/mL
[16]
  IC50 at 72 h: 12.5 µM
[17]
  MIC: 8 µg/mL (≈ 9.3 µM)
[18]
  Activity: 0.501%
[24]
  Activity: 98.2%
[19]
  Activity: 18.9%
[20]
  Activity: 86.8%
[21]
  Activity: 6.98%
[22]
  MIC: 2 µg/mL (≈ 2.33 µM)
[23]
  Activity: 3.33%

## CCCCCCCCCC(=O)N1CCC[C@H]1C(=O)N[C@H](C(=O)N[C@@H](C)C(=O)N[C@@H](CC(N)=O)C(=O)N[C@@H](C)C(=O)N1CCC[C@H]1C(=O)NC)[C@H](C)O
[5]
  inhibition: 31.3%

## CC(=O)N[C@@H](C)B1O[C@@H]2C[C@@H]3C[C@@H](C3(C)C)[C@]2(C)O1
[5]
  inhibition: 18%

## CC(=O)N[C@@H](C)C(=O)N[C@@H](CC(N)=O)C(=O)N[C@@H](C)C(=O)C(=O)NCc1cccc2ccccc12
[5]
  inhibition: 26.6%

## CCCCCCCCCC(=O)N1CCC[C@H]1C(=O)N[C@H](C(=O)N[C@@H](C)C(=O)N[C@@H](CC(N)=O)C(=O)N[C@@H](C)C(=O)C(=O)NCc1cccc2ccccc12)[C@H](C)O
[5]
  inhibition: 14.4%

## CNC(=O)[C@@H]1CCCN1C(=O)[C@H](C)NC(=O)[C@H](CC(N)=O)NC(=O)[C@H](C)NC(=O)[C@@H](NC(=O)[C@@H]1CCCN1C(C)=O)[C@H](C)O
[5]
  inhibition: 35.8%

## CC(=O)N1CCC[C@H]1C(=O)N[C@H](C(=O)N[C@@H](C)C(=O)N[C@@H](CC(N)=O)C(=O)N[C@@H](C)C(=O)C(=O)NC(C)(C)C)[C@H](C)O
[5]
  inhibition: 22.5%

## CCCCCCCCCC(=O)N1CCC[C@H]1C(=O)N[C@H](C(=O)N[C@@H](C)C(=O)N[C@@H](CC(N)=O)C(=O)N[C@@H](C)C(=O)C(=O)NC(C)(C)C)[C@H](C)O
[5]
  inhibition: 31.5%

## CCCCCCCCCC(=O)N1CCC[C@H]1C(=O)N[C@H](C(=O)N[C@@H](C)C(=O)N[C@@H](CC(N)=O)C(=O)N[C@@H](C)C(=O)O)[C@H](C)O
[5]
  inhibition: 38%

## CC(=O)N[C@@H](C)C(=O)N[C@@H](CC(N)=O)C(=O)N[C@@H](C)C(=O)C(=O)NC(C)(C)C
[5]
  inhibition: 13.3%
